Reference: PubChem BioAssay
Inconclusive results are not listed. Activity calls are given as the source filed them.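 Rule for the calls, unless noted: active = viability increase at or above a cutoff of the median across tested compounds plus 3 SD (cut at about 8.5% in these data, passing the limit was not always enough); inconclusive = some gains above the cutoff, reason not given; inactive = the rest.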

Experiments:
[1] = OD615 S. cerevisiae growth inhibition, permissive medium, pilot counter-assay, permissive growth control for S. cerevisiae lifespan shortening project (AID 705;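 active = growth inhibition above 25% in both replicates, a cutoff set 3 SD above the mean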); conditions: OD615, 24 h, at 10 µM, active compounds read high
In short: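 Material: engineered DeaD yeast; Compound: one dose 10 µM, DMSO 0.25% final; Detection: absorbance (optical density) at 615 nm; Buffer or medium: permissive raffinose/galactose medium; Timing: 24 h exposure, 30 °C.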

[2] = Restrictive medium S. cerevisiae growth inhibition, OD615, pilot screen of yeast lifespan reduction project, restrictive growth control (AID 706;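 active = growth inhibition above a set limit, 3 SD over mean compound inhibition, in both replicates, cut at about 43% in these data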;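 note: modified DeaD lifespan yeast strain shifted to restrictive glucose medium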); conditions: OD615, 48 h, at 10 µM, active compounds read high
In short: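 Buffer or medium: restrictive glucose medium (CSMM-D); test system: modified S. cerevisiae; doses: single dose of 10 µM compound final, 0.25% DMSO; schedule: 48 h compound exposure at 30 °C; detection: absorbance (optical density) measured at 615 nm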

[3] = viability gain of MRP-1-high H69AR cells under doxorubicin, pilot screen, MRP-1 activator project, CellTiter-Glo, duplicate (AID 807); conditions: H69AR viability with doxorubicin, CellTiter-Glo luminescence; at 10 µM; active compounds read high;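 note: compound pretreatment 18-22 h then 72 h combined with doxorubicin; 0% = doxorubicin alone and 100% = vehicle without doxorubicin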
[4] = growth suppression of beta-catenin knockout HCT116, pilot screen, human colon tumor cells (AID 823;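 active = cell viability at or below a set limit in both duplicate runs, the limit being the all-compound median minus 4 SD, cut at about 23% in these data, passing the limit was not always enough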;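 note: 0% = wells killed by 20 µM Hyamine and 100% = untreated DMSO cell wells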); conditions: CellTiter-Glo, 60 h, at 10 µM, active compounds read low
[5] = growth suppression of PTEN-deleted HCT116, pilot screen, cell-based, HCT116 clonal line, CellTiter-Glo (AID 824;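 active = viability at or below 27.92% in each of two runs, the all-compound median minus 4 SD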;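 note: 0% = 20 µM Hyamine control and 100% = vehicle cell control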); conditions: 60 h, at 10 µM, active compounds read low
[6] = inhibitors of the yeast RAM network, pilot screen, dse1pr::URA3 reporter, 5-FOA selection (AID 869;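 active = inhibition over a set limit, the all-compound mean plus 3 SD, in both replicate runs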;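 note: 0% = DMSO wells with no growth and 100% = 10 µM 1-NA-PP1 with full growth; RAM network block rescues cells from 5-FOA so hits raise OD615 growth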); conditions: S. cerevisiae dse1pr::URA3 5-FOA growth, OD615, 2 d; at 10 µM; active compounds read high; strain carries analog-sensitive mutant Cbk1 kinase
[7] = RAM signaling pathway blockade in yeast – S. cerevisiae, Pdr1DBD-CYC8 efflux-inhibited sensitized strain, primary screen (AID 1298;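 active = RAM network inhibition above 8.4% in each of two replicates, 3 SD over the compound average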;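 note: 0% = DMSO untreated cells without growth and 100% = 10 µM 1-NA-PP1 full growth; higher means more yeast growth rescued from 5-FOA killing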); conditions: S. cerevisiae cbk1-as DSE1-URA3 strain, 5-FOA growth OD615, 2 d; at 50 µM; active compounds read high

COC(=O)CC1SC(=O)NC1=Nc1ccccc1 (configuration not stated)
inactive: growth inhibition [1] -7.63% | growth inhibition [2] -0.1% | viability increase [3] 0.96% | viability [4] 106% | viability [5] 89.1% | inhibition [6] 1.42% | RAM network inhibition [7] 4.94%

COc1cc(C2C(C(=O)c3ccco3)=C(O)C(=O)N2CCc2ccccc2)ccc1O (configuration not stated)
inactive: growth inhibition [1] -1.96% | growth inhibition [2] -3.74% | viability increase [3] -3.47% | viability [4] 95.8% | inhibition [6] 0.735% | RAM network inhibition [7] -0.31%

CCCn1cc(S(=O)(=O)CC(=O)Nc2ccc(OCC)cc2)c2ccccc21
inactive: growth inhibition [1] 1.42% | growth inhibition [2] 3.91% | viability increase [3] -4.37% | viability [4] 84.7% | inhibition [6] 1.41% | RAM network inhibition [7] 6.49%

C=CCSC1=N/C(=C\c2ccc(C)o2)C(=O)S1
inactive: growth inhibition [1] -9.79% | growth inhibition [2] -6.84% | viability increase [3] -3.69% | viability [4] 101% | viability [5] 98.6% | inhibition [6] 1.58% | RAM network inhibition [7] 2.06%

CC(=O)NC(C)c1nc2ccccc2n1Cc1ccccc1F (configuration not stated)
inactive: growth inhibition [1] -5.38% | growth inhibition [2] -3.36% | viability increase [3] 0.25% | viability [4] 102% | viability [5] 93.8% | inhibition [6] 3.67% | RAM network inhibition [7] 5.71%

O=C1CCCN1CC(CN1CCOCC1)Sc1nc2ccccc2c(=O)n1-c1ccccc1 (configuration not stated)
inactive: growth inhibition [1] -2.25% | growth inhibition [2] -6.07% | viability increase [3] -6.36% | viability [4] 92.1% | viability [5] 97.3% | inhibition [6] 1.88% | RAM network inhibition [7] 1.94%

O=C(NCc1ccco1)c1ccc(Br)c(S(=O)(=O)N2CCCCC2)c1
inactive: growth inhibition [1] 2.44% | growth inhibition [2] -6.06% | viability increase [3] -2.69% | viability [4] 88.8% | viability [5] 88.1% | inhibition [6] 2.61% | RAM network inhibition [7] 4.59%

CCOC(=O)c1nc(-c2ccc3c(c2)OCO3)[nH]c1C
inactive: growth inhibition [1] -0.36% | growth inhibition [2] -0.67% | viability increase [3] -6.6% | viability [4] 29.7% | inhibition [6] 3.15% | RAM network inhibition [7] 1.76%

CC(C)Sc1nc(SCC(=O)NCc2ccco2)c2c3c(sc2n1)COC(C)(C)C3
inactive: growth inhibition [1] -10.2% | growth inhibition [2] -10.9% | viability increase [3] -3.75% | viability [4] 83.2% | viability [5] 86.2% | inhibition [6] 0.615% | RAM network inhibition [7] 11.6%

Fc1ccc(Br)cc1C1C=C(c2cccnc2)Nc2ncnn21 (configuration not stated)
active: growth inhibition [2] 46.9% | RAM network inhibition [7] 21.7%
inactive: growth inhibition [1] 6.35% | viability increase [3] -4.62% | viability [4] 44.5% | inhibition [6] 3.21%

CCOC(=O)C1CCCN(C(=O)CC(C)c2ccccc2)C1 (configuration not stated)
inactive: growth inhibition [1] -14.4% | growth inhibition [2] -0.005% | viability increase [3] -1.25% | viability [4] 104% | inhibition [6] 1.57% | RAM network inhibition [7] 3.91%

CCOC(=O)C1CCCN(C(=O)C2CCCN(S(=O)(=O)c3ccc4c(c3)oc(=O)n4C)C2)C1 (configuration not stated)
inactive: growth inhibition [1] -4.01% | growth inhibition [2] -0.98% | viability increase [3] 0.99% | viability [4] 92.2% | viability [5] 94.5% | inhibition [6] 0.445% | RAM network inhibition [7] -0.53%

COc1ccc(C(c2sc3nc(C)nn3c2O)N2CCC(C(N)=O)CC2)cc1OC (configuration not stated)
inactive: growth inhibition [1] -11.7% | growth inhibition [2] -16.2% | viability increase [3] -0.96% | viability [4] 99.7% | viability [5] 96.2% | inhibition [6] 1.54% | RAM network inhibition [7] 3.49%

C=CCNC(=O)c1ccc2c(c1)nnn2C
inactive: growth inhibition [1] -16% | growth inhibition [2] -12.7% | viability increase [3] -0.65% | viability [4] 103% | inhibition [6] 2.63% | RAM network inhibition [7] 4.93%

CC(=O)Nc1ccc(NC(=O)c2oc3cc(C)c(C)cc3c2C)cc1
inactive: growth inhibition [1] -7.1% | growth inhibition [2] -17% | viability increase [3] -0.82% | viability [4] 104% | viability [5] 96.4% | inhibition [6] 2.38% | RAM network inhibition [7] 5.95%

N#Cc1c2n(cnc1=O)CCCCC2
inactive: growth inhibition [1] -15.7% | growth inhibition [2] 3.32% | viability increase [3] -1.5% | viability [4] 100% | inhibition [6] 0.835% | RAM network inhibition [7] 3.53%

CC(C)Sc1nc(-c2cccs2)nc2c1c(=O)n(C)c(=O)n2C
inactive: growth inhibition [1] -2.16% | growth inhibition [2] -19% | viability increase [3] -6.85% | viability [4] 77.3% | viability [5] 69.4% | inhibition [6] 1.46% | RAM network inhibition [7] 7.05%

CC(C)Sc1nc(NCc2ccco2)c2c3c(sc2n1)COC(C)(C)C3
inactive: growth inhibition [1] 3.17% | growth inhibition [2] 22.4% | viability increase [3] -8.23% | viability [4] 56% | inhibition [6] -0.26% | RAM network inhibition [7] 7.33%

CCOc1cc(C2CC(=O)NC(SCC)=C2C#N)ccc1O (configuration not stated)
inactive: growth inhibition [1] -16.8% | growth inhibition [2] -5.38% | viability increase [3] -1.97% | viability [4] 107% | viability [5] 92.6% | inhibition [6] 1.97% | RAM network inhibition [7] 0.15%

Cc1ccc2c(c1)c(C)c(C)n2CC(O)Cn1nnc2ccccc21 (configuration not stated)
inactive: growth inhibition [1] -9.66% | growth inhibition [2] -5.1% | viability increase [3] -5.06% | viability [4] 82.3% | inhibition [6] 0.335% | RAM network inhibition [7] 2.28%

COc1ccc(N2CCN(CCCNC(=O)CCCn3c(=O)[nH]c4ccsc4c3=O)CC2)cc1
inactive: growth inhibition [1] -10.8% | growth inhibition [2] -8.79% | viability increase [3] -1.23% | viability [4] 94% | inhibition [6] 2.75% | RAM network inhibition [7] 9.35%

COc1ccc(N2C(=O)CCC(C(=O)N3CCC(C(N)=O)CC3)C2c2ccc(F)cc2)cc1 (configuration not stated)
inactive: growth inhibition [1] -5.89% | growth inhibition [2] -16.2% | viability increase [3] -0.33% | viability [4] 99.6% | viability [5] 102% | inhibition [6] 1.6% | RAM network inhibition [7] 3.66%

COc1ccc(-n2nnnc2S(=O)(=O)CC(=O)N2CCCCC2)cc1
inactive: growth inhibition [1] -2.05% | growth inhibition [2] 6.43% | viability increase [3] -9.59% | inhibition [6] 0.75% | RAM network inhibition [7] -0.17%
active: viability [4] 1.47% | viability [5] 2.74%

Cc1c(NC(=O)CCC2CCCCC2)c(=O)n(-c2ccccc2)n1C
inactive: growth inhibition [1] 5.74% | growth inhibition [2] 3.62% | viability increase [3] -0.39% | viability [4] 99.4% | inhibition [6] 0.965% | RAM network inhibition [7] 3.28%
